Usually EC50 stands for the midpoint of the concentration-response curve. As a reminder, the AUC is the area under the concentration-time curve, a measure of exposure. For orientation: half-life means how long it takes for the measured level to halve. As usually defined, the Cmax is the peak of the concentration-time curve.

Active and inactive are the calls of the source. The rule behind the calls is not given here.

This is an account of results in ChEMBL document CHEMBL3102781, “Synthesis and activity of substituted heteroaromatics as positive allosteric modulators for α4β2α5 nicotinic acetylcholine receptors” (Bioorg Med Chem Lett, 2014).

Data set [1] addresses T1, Nicotinic acetylcholine receptor alpha4/beta2/alpha5 (Homo sapiens) (UniProt P17787+P43681+P30532). Nature of the data set: Agonist activity at human alpha4beta2alpha5 nACHR expressed in HEK-tsA201 cells by fluorometric analysis. It counts as cell-based.
The target of data set [2] is T2, Neuronal acetylcholine receptor; alpha4/beta2 (Homo sapiens, UniProt P17787+P43681). Nature of the data set: Positive allosteric modulation of human alpha4beta2 nACHR expressed in HEK-tsA201 cells assessed as potentiation of nicotine-induced current preincubated for 15 mins followed by nicotine-treatment by fluorometric analysis. It counts as cell-based. The method, boiled down:
(§1)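 Human AChR subtypes were stably expressed in HEK tsA201 cells grown in DMEM with 10% FBS at 37 °C. Plating was 150,000/well for lines without α5 and 200,000/well for α5 lines, on poly-D-lysine plates. β2-containing lines were incubated 20 h at 29 °C before testing. Serial dilutions of compound were added 15 min before nicotine. Membrane-potential fluorescence was read on a FLEXstation, with 3–4 wells per point and a Hill equation fit.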

For data set [3], the target named is Neuronal acetylcholine receptor; alpha3/beta4 (Homo sapiens) (UniProt P30926+P32297). As to the kind of experiment: Positive allosteric modulation of human alpha3beta4 nACHR expressed in HEK-tsA201 cells assessed as potentiation of nicotine-induced current preincubated for 15 mins followed by nicotine-treatment by fluorometric analysis. It counts as cell-based. The essentials: as §1

Data set [4] addresses T2, Neuronal acetylcholine receptor; alpha4/beta2. As to the kind of experiment: Positive allosteric modulation of alpha4beta2 nACHR (unknown origin). It counts as protein-complex assay.
Data set [5] concerns the target Nicotinic acetylcholine receptor alpha3/beta2/alpha5 (Homo sapiens) (UniProt P17787+P32297+P30532). As to the kind of experiment: Positive allosteric modulation of human alpha3beta2alpha5 nACHR expressed in HEK-tsA201 cells assessed as potentiation of nicotine-induced current preincubated for 15 mins followed by nicotine-treatment by fluorometric analysis. It counts as cell-based. The method, boiled down:
as §1

Data set [6] concerns the target Nicotinic acetylcholine receptor alpha4/beta2/alpha5 (Homo sapiens, UniProt P17787+P30532+P43681). Nature of the data set: Positive allosteric modulation of human alpha4beta2alpha5 nACHR expressed in HEK-tsA201 cells assessed as potentiation of nicotine-induced current preincubated for 15 mins followed by nicotine-treatment by fluorometric analysis. It counts as cell-based. The method, boiled down: as §1

Data set [7] concerns the target Neuronal acetylcholine receptor; alpha3/beta2 (Homo sapiens) (UniProt P17787+P32297). Nature of the data set: Positive allosteric modulation of human alpha3beta2 nACHR expressed in HEK-tsA201 cells assessed as potentiation of nicotine-induced current preincubated for 15 mins followed by nicotine-treatment by fluorometric analysis. It is filed as cell-based. The method, boiled down:
as §1

Data set [8] has as its target Nicotinic acetylcholine receptor alpha3/beta4/alpha5 (Homo sapiens) (UniProt P30926+P32297+P30532). As to the kind of experiment: Positive allosteric modulation of human alpha3beta4alpha5 nACHR expressed in HEK-tsA201 cells assessed as potentiation of nicotine-induced current preincubated for 15 mins followed by nicotine-treatment by fluorometric analysis. It counts as cell-based. The method, boiled down: as §1

Data set [9] addresses T1, Nicotinic acetylcholine receptor alpha4/beta2/alpha5 (Homo sapiens). As to the kind of experiment: Positive allosteric modulation of human alpha4beta2alpha5 nACHR expressed in HEK-tsA201 cells assessed as potentiation of nicotine-induced current at 1 uM preincubated for 15 mins followed by nicotine-treatment by fluorometric analysis. It is filed as cell-based. The method, boiled down: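 In human α4β2α5 AChR HEK tsA201 cells (200,000/well, 20 h at 29 °C before testing), compound was added 15 min before nicotine. Potentiation of the nicotine response was read by membrane-potential fluorescence on a FLEXstation, with 3–4 wells averaged per point.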

For data set [10], the system named is Mus musculus. As to the kind of experiment: AUC in mouse at 2 mg/kg, po. It counts as ADME, organism-based, Plasma. The settings on record: in vivo. Set-up: dose 2 mg/kg, route oral. The method, boiled down:
(§2)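 Mouse pharmacokinetics. Each compound was dosed 1 mg/kg IV and 2 mg/kg PO. From these the following were derived: clearance, half-life, PO AUC, PO Cmax, volume of distribution and oral bioavailability (F%).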

Data set [11] deals with T1, Nicotinic acetylcholine receptor alpha4/beta2/alpha5 (Homo sapiens). As to the kind of experiment: Positive allosteric modulation of human alpha4beta2alpha5 nACHR expressed in HEK-tsA201 cells assessed as potentiation of nicotine-induced current preincubated for 15 mins followed by nicotine-treatment by fluorometric analysis relative to NS9283. It counts as cell-based. The method, boiled down: as §1

Data set [12] in a line: Half life in mouse at 1 mg/kg, iv and 2 mg/kg, po. It is filed as ADME, organism-based. The settings on record: in vivo. The method, boiled down: as §2
The test system of data set [13] is Mus musculus. As to the kind of experiment: Volume of distribution in mouse at 1 mg/kg, iv and 2 mg/kg, po. The settings on record: in vivo. It counts as ADME, organism-based. The essentials: as §2
For data set [14], the system named is Mus musculus. Nature of the data set: Oral bioavailability in mouse at 2 mg/kg. It counts as ADME, organism-based. The settings on record: in vivo. The method, boiled down: as §2
Data set [15] in a line: Cmax in mouse at 2 mg/kg, po. It is filed as ADME, organism-based. Set-up: dose 2 mg/kg, route oral. The settings on record: in vivo. The essentials:
as §2

Data set [16] in a line: Plasma concentration in mouse at 10 mg/kg, ip after 2 hrs. It is filed as ADME, organism-based. Also on record: dose 10 mg/kg, route intraperitoneal. The method, boiled down: (§3)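 Mice were given 10 mg/kg by intraperitoneal injection. Plasma and brain drug levels were measured 2 h after dosing.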
Data set [17] in a line: Drug uptake in mouse brain at 10 mg/kg, ip after 2 hrs. It counts as ADME, organism-based. Also on record: dose 10 mg/kg, route intraperitoneal. The settings on record: read-out: Drug uptake. The essentials: as §3

Nicotinic acetylcholine receptor alpha4/beta2/alpha5, sequence (P17787 whole entry): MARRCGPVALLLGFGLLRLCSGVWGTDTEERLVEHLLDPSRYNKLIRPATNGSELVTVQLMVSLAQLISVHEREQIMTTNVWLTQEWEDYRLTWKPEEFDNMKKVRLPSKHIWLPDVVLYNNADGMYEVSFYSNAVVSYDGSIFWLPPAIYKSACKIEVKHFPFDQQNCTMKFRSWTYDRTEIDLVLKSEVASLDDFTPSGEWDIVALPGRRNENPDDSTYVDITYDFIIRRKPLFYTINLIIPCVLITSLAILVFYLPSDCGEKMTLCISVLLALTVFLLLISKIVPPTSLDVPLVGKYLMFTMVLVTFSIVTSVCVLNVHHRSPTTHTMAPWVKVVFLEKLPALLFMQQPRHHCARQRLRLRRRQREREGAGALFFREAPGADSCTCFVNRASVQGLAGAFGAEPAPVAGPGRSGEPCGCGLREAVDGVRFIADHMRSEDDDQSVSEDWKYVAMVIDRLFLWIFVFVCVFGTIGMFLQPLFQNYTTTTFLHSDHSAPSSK
Nicotinic acetylcholine receptor alpha4/beta2/alpha5, sequence (P43681 whole entry): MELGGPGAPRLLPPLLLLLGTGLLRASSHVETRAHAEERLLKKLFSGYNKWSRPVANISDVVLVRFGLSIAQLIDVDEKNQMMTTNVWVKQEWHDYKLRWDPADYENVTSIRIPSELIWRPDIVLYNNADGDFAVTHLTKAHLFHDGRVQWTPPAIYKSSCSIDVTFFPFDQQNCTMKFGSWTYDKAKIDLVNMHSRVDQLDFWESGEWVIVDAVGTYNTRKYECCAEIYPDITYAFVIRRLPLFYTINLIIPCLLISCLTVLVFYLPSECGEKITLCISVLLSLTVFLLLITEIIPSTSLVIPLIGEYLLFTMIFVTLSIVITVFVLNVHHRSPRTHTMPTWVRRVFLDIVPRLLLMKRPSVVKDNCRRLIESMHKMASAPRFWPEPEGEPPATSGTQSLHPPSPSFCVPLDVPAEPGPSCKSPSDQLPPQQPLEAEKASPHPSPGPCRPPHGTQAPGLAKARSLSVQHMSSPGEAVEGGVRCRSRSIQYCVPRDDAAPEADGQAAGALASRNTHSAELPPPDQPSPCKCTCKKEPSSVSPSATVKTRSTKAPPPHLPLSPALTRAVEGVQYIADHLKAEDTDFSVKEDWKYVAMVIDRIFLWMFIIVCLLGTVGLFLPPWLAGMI
Nicotinic acetylcholine receptor alpha4/beta2/alpha5, sequence (P30532 whole entry): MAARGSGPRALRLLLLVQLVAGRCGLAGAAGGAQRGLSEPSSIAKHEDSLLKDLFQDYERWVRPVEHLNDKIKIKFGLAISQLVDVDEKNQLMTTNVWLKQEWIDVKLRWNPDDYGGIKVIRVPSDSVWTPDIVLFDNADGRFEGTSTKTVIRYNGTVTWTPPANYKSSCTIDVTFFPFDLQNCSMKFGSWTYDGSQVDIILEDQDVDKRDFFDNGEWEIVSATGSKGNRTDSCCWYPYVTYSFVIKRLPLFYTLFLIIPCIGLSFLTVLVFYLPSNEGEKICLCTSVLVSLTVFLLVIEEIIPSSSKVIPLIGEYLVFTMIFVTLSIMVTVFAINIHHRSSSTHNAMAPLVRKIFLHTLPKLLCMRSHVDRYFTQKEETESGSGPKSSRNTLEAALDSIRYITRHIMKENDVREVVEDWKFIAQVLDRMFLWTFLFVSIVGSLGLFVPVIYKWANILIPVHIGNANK
T2 sequence (P17787 whole entry): as the sequence (P17787 whole entry) above
T2 sequence (P43681 whole entry): as the sequence (P43681 whole entry) above

As to `N#Cc1cccc(-c2nc(-c3cccnc3)no2)c1`, the result in data set [1], in [3], in [5], in [7] and in data set [8] was inactive. In data set [2], the result was Active. In addition, the EC50 was 990 nM in data set [4] and 790 nM in data set [6]. For the same molecule, the Activity in data set [9] was over 50%.

In [10], `N#Cc1cccc(-n2nnc(-c3cccnc3)n2)c1` gave an AUC of 21 µM·h. Besides, the result in data set [1], in data set [3], in data set [5], in [7] and in [8] was inactive. Moreover, in [2], the outcome was Active. Besides, the Emax in data set [11] came to 2.5. Further, the half-life in [12] is 54 min. This molecule gave a Vd in [13] of 2.7 L/kg. For the same molecule, the concentration giving a half-maximal response (EC50) in data set [6] was 2000 nM. Also, the F in data set [14] amounted to 100%. Further, the highest concentration (Cmax) in [15] worked out at 4.1 µM. Also, the concentration at 2 h was 11 µM in data set [16] and 4.4 µM in data set [17]. Also, the Activity in [9] was over 50%.
